GASC-1 inh: human JMJD2C demethylase inhibition. Q9H3R0. inhibition, % at 2.35 µM. AID 2099. GST-JMJD2C(1-420) H3K9me3 demethylation, DELFIA europium. 330,000 compounds, 0.069% hits;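 active = more than half of a compound's replicate wells show inhibition beyond 50%, single wells judged on their own value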;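 also: signal counts dimethyl H3K9 product captured on neutravidin plate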
Target sequence (Q9H3R0 1-420 limits assumed): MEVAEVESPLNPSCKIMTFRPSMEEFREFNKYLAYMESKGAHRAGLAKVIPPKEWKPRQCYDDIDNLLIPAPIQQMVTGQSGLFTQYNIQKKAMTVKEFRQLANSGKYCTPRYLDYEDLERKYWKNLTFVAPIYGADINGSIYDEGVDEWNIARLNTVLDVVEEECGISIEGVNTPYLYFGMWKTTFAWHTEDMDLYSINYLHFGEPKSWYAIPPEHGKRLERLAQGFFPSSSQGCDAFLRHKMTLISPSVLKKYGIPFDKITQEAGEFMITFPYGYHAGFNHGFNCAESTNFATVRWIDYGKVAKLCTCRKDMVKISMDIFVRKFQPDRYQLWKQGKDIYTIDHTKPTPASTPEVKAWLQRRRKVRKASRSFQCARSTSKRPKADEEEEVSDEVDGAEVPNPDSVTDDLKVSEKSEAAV
GRK2 aptamer HTS: inhibitors of human GRK2 displacing RNA aptamer | inhibition of aptamer binding, % at 10 µM | 330,000 compounds, 0.59% hits | AID 488847 | bead flow cytometry, FAM-aptamer displacement from GRK2 | P25098;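 active = inhibition of aptamer binding above 40%, roughly 3 SD of noise, on plates passing a quality check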;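 also: median bead fluorescence of bound FAM aptamer so fluorescent compounds give negative values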
procasp3 activ: procaspase-3 (human) activation; P42574; recombinant procaspase-3 D3A, Ac-DEVD-pNA absorbance 405 nm; activation, % at 8.5 µM; 330,000 compounds, 0.11% hits; AID 463141;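 active = activation above the mean of all tested compounds plus 3 SD, cut at about 21% in these data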
Target sequence (P42574 whole entry D9A/D28A/D175A): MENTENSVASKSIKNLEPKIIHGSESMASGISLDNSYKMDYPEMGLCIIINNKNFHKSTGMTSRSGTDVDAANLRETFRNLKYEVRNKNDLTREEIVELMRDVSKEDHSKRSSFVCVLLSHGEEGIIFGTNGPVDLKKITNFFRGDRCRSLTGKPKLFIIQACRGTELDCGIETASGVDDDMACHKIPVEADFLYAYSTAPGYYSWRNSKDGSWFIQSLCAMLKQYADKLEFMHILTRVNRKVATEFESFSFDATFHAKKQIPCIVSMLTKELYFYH
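Evaluation: percent activation relative to control range; Material: Procaspase-3 D3A mutant, all three cleavage aspartates alanine; Compound: single dose, 8.5 µM nominal compound, 0.8% DMSO; Replication: one well per compound; Signal: absorbance at 405 nm, 0 and 120 min; Schedule: 1 h preincubation plus 2 h reaction at 25 °C.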
Lipid droplet: modulators of hepatic lipid droplet formation | AID 1656 | 240,000 compounds, 0.4% hits | inhibition, % at 6.5 µM | AML12 mouse hepatocytes, oleate lipid droplets, BODIPY imaging;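 active = lipid droplet intensity inhibited by at least 50%, with more than 500 cells counted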
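Assay system: AML12 mouse liver cells | Compound dosing: One dose, 6.5 µM compound | Read-out basis: Droplet intensity reduction, % inhibition | Measured by: Fluorescence imaging, 20x objective, two fields per well | Schedule: Overnight treatment with compound plus oleate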
proCasp7 act: activates human procaspase-7, counter-screen for procaspase-3 activators; 330,000 compounds, 0.093% hits; activation, % at 8.5 µM; AID 463210; recombinant procaspase-7, Ac-DEVD-pNA absorbance 405 nm; D23A/D198A/D206A triple mutant, cannot self-cleave; scale: DMSO 0, 5 µM enzyme 100;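 active = percent activation above the screen-wide mean plus 3 SD, cut at about 25% in these data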
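System: Procaspase-7 triple mutant (PC-7 D3A); measure: % activation from two-timepoint absorbance difference, scaled to controls; times: 1 h compound preincubation, 2 h substrate cleavage, 25 °C; also added: Ac-DEVD-pNA substrate, 400 µM as added; measured by: Epi-absorbance of released pNA at 405 nm, two timepoints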
VLA-4 inh: inhibition in a human VLA-4 binding assay; P13612; VLA-4 expressing cells, ligand binding flow cytometry; inhibition, % (about 7 µM as worked out from the volumes in the protocol); 330,000 compounds, 0.2% hits; in the data active = inhibition above about 50%
Hep lipid conf: hepatic lipid droplet formation inhibition, confirmed; inhibition, % at 5.2 µM; shares compounds with Lipid droplet; AID 463183; AML12 mouse hepatocytes, BODIPY lipid droplet imaging; droplets induced with 100 µM oleic acid; 870 compounds, 65% hits;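 active = inhibition of lipid droplet metric at least 50%, with more than 300 cells in each of four replicates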
AML12 tox img: toxic to AML12 mouse hepatocytes in counter-screen | DAPI nuclear morphology cytotoxicity imaging; stronger effect = higher value; cells fed 100 µM oleate overnight | 870 compounds, 3% hits | shares compounds with Lipid droplet | z-score at 5 µM; in the data active = z-score above about 6.3;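 also: compound exposure lasted overnight at 37 °C before fixation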
AML12 tox ATP: confirmation of cytotoxicity in AML12 mouse hepatocytes; shares compounds with Lipid droplet; AML12 mouse hepatocyte viability, ATP luminescence; cells loaded with 100 µM oleic acid; AID 463219; cytotoxicity, % at 50 µM; 530 tested, under 10 active;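 active = cytotoxicity above 50% in each of four replicates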;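 also: compound exposure lasted overnight at 37 °C before the ATP read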
VLA-4 allo CP: confirmation of allosteric modulators of human VLA-4 integrin. shares compounds with VLA-4 inh. inhibition, % at 6.7 µM. 1,300 compounds, 2% hits. U937 cells, HUTS-21 LIBS mAb binding, flow cytometry; LDV ligand present at threefold Kd; in the data active = inhibition above about 40%
GRK2 inh confirm: human GRK2 inhibition confirmation, cherry pick 1; bead-bound GRK2, FAM-aptamer displacement, flow cytometry; 2,000 compounds, 4% hits; shares compounds with GRK2 aptamer HTS; aptamer displacement, % at 10 µM; AID 504451;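 active = aptamer displacement above 40%, near three times the noise of non-fluorescent compounds, on plates passing quality checks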;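 also: negative values mostly reflect intrinsic compound fluorescence rather than true enhancement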
FAM quench CP1: counter-screen for GRK2 aptamer inhibitors: fluorescent aptamer quenchers. shares compounds with GRK2 aptamer HTS. Carboxyfluorescein RNA aptamer on beads, flow cytometry quenching; stronger effect = lower value. fluorescence response (% of DMSO), % at 10 µM. 2,000 tested, under 10 active. AID 504580;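 active = compounds that quench the bead-bound fluorescent RNA probe, cutting fluorescence to under half of the solvent control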;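 also: counterscreen run without GRK2 so only probe quenching by compound is measured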
GRK2 confirm 2: human GRK2 inhibition confirmation, cherry pick 2. bead-bound GRK2, FAM-aptamer displacement, flow cytometry. shares compounds with GRK2 aptamer HTS. inhibition of aptamer binding, % at 10 µM. 360 tested, under 10 active;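 active = inhibition of aptamer binding above 40%, about triple the noise seen with nonglowing compounds, on plates passing quality control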;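 also: negative values mostly come from compounds that fluoresce themselves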
FAM quench SP: aptamer fluorescence quenching in GRK2 counter-screen; shares compounds with GRK2 aptamer HTS; carboxyfluorescein RNA aptamer beads, flow cytometry quenching; stronger effect = lower value; fluorescence response vs DMSO, % at 10 µM; 360 tested, under 10 active;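 active = response vs DMSO under 50%, meaning signal dropped by over half, treated as fluorescence quencher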;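 also: labelled aptamer on streptavidin beads without GRK2 as a quench counter-screen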
Hits are given with their value; n = inactive; x = no result shown. Sampled rows, rich in hits. Any-hit rate of the full collection: about 1.3%.

SMILES | GASC-1 inh | GRK2 aptamer HTS | procasp3 activ | Lipid droplet | proCasp7 act | VLA-4 inh | Hep lipid conf | AML12 tox img | AML12 tox ATP | others
CCn1c(N2CCN(C(=S)NCC(C)C)CC2)nc2ccccc21 | n | n | n | n | n | n | x | x | x
CCn1cc([N+](=O)[O-])c(C(=O)N2N=C(c3ccc4ccccc4c3)CC2c2ccccc2O)n1 (stereo unspecified) | n | n | n | 79.0 | n | n | 87.8 | n | n
O=C(CCc1nc2sc3c(c2c(=O)[nH]1)CCCC3)NCCOc1ccccc1 | n | n | n | x | n | n | x | x | x
O=C(O)c1ccccc1-c1nnc2c(Cl)cc(C(F)(F)F)cn12 | n | n | n | n | n | n | x | x | x | GRK2 inh confirm=n;FAM quench CP1=n
O=C(C1CCN(S(=O)(=O)c2ccccc2)CC1)N1CCCCC1 | n | n | n | n | n | n | x | x | x
CCCCc1nnc(NC(=O)CCS(=O)(=O)c2ccc(C)cc2)s1 | n | n | n | x | n | n | x | x | x | GRK2 inh confirm=n;FAM quench CP1=n
CN(C)CCCN(C(=O)c1ccc2ccccc2c1)c1nc2cc3c(cc2s1)OCO3 | n | n | n | 55 | n | n | n | n | x
Cc1ccc(C(=O)Nc2cccc(C(F)(F)F)c2)cc1NC(=O)c1ccno1 | n | n | n | n | n | n | x | x | x | GRK2 inh confirm=n;FAM quench CP1=n
CC(C)Oc1ccc(C(=O)OC(C)C(=O)NC2CCCCC2C)cc1 (stereo unspecified) | n | n | n | 51.6 | n | n | 102.1 | n | n
CCOC(=O)C1CCN(C(=O)CCc2nnc3ccc(N4CCN(C)CC4)nn23)CC1 | n | n | n | n | n | n | x | x | x
COc1ccc(Cl)c(NC(=O)C/C(C)=N/NC(=O)CCc2ccccc2)c1 | n | n | n | 122 | n | n | 99 | n | n
O=C(c1cnccn1)N1CCc2c([nH]c3ccccc23)C1c1cccc(Cl)c1 (stereo unspecified) | n | n | n | n | n | n | x | x | x
O=C(O)c1cc(O)ccc1NC(=O)C(c1ccccc1)c1ccccc1 | n | n | n | n | n | n | x | x | x | VLA-4 allo CP=n
COC(=O)CC1COc2ccccc2N1C(=O)c1cc(OC)c(OC)c(OC)c1 (stereo unspecified) | n | n | n | n | n | n | x | x | x
CCCCc1ccc(N=N/C(C(=O)Nc2ccccc2OC)=C(/C)O)cc1 | n | n | n | n | n | n | x | x | x
CC1CN(S(=O)(=O)c2cccc(C(=O)OCCOc3ccccc3)c2)CC(C)O1 (stereo unspecified) | n | n | n | x | n | n | x | x | x
C/C(N)=C(/C#N)C(=O)CSc1nnc(Nc2cccc(C)c2)s1 | n | n | n | 78 | n | n | 99 | n | n
CSc1ccccc1NC(=O)COC(=O)Cn1cc(C(F)(F)F)ccc1=O | n | n | n | x | n | n | x | x | x
OC1(c2ccc(Cl)c(Cl)c2)C[n+]2ccccc2N1Cc1ccccc1 (stereo unspecified) | n | n | n | n | n | n | x | x | x
COc1ccccc1N1N=C(c2ccc([N+](=O)[O-])cc2)CC1c1ccccc1 (stereo unspecified) | n | n | n | 67 | n | n | 110 | n | n
Nc1cc(C(=O)OCC(=O)NCCC2=CCCCC2)ccc1Cl | n | n | n | x | n | n | x | x | x | VLA-4 allo CP=n
CCn1nc(NC(C)=O)c2cc3cccc(C)c3nc21 | n | n | n | x | n | n | x | x | x
O=C(NCCc1ccccc1)c1oc2ccccc2c1COc1ccccc1 | n | 69 | n | 64 | n | n | 87 | n | n | GRK2 inh confirm=n;FAM quench CP1=n
Cc1cc(C)cc(N(CC(=O)O)S(=O)(=O)c2c(C)noc2C)c1 | n | n | n | 58 | n | n | n | n | x
CSc1c(CC(=O)Nc2ccccc2C(F)(F)F)n(Cc2ccccc2)c2ccccc12 | n | 100 | n | 69 | n | n | 104 | n | x | GRK2 confirm 2=n;FAM quench SP=n
SMILES | GASC-1 inh | GRK2 aptamer HTS | procasp3 activ | Lipid droplet | proCasp7 act | VLA-4 inh | Hep lipid conf | AML12 tox img | AML12 tox ATP | others
Cc1ccc(C(=O)Nc2cccc(C(F)(F)F)c2)cc1NC(=O)c1nccn1C | x | n | n | n | n | n | x | x | x
O=[N+]([O-])c1cc(Cl)ccc1NCCNc1ncc(C(F)(F)F)cc1Cl | n | n | n | 52 | n | n | n | n | x
COc1ccc(S(=O)(=O)N(c2onc(C)c2Cl)S(=O)(=O)c2ccc(OC)cc2)cc1 | n | n | n | 60 | n | n | n | n | x
CCOC(=O)N1CCN(C(=O)CSCC(=O)Nc2nc(-c3cccs3)cs2)CC1 | n | n | n | 79 | n | n | 97 | n | n
CCOC(=O)CNC(=O)c1ccc2[nH]c3ccccc3c2c1 | n | n | n | n | n | n | x | x | x | VLA-4 allo CP=n
COc1ccc(N2C(=O)CC(Cc3ccc(Br)cc3)C2=O)cc1 (stereo unspecified) | n | n | n | n | n | n | x | x | x
CCOc1cc2c(cc1OCC)C(c1ccc(OC)cc1)N(c1ccccc1)C(=O)C2 (stereo unspecified) | n | n | n | 50.9 | n | n | 60.1 | n | n
CCCCN(C(=O)C1CC(=O)N(CCc2ccc(OC)c(OC)c2)C1)c1c(N)n(CCCC)c(=O)[nH]c1=O (stereo unspecified) | n | n | n | x | n | n | x | x | x
COc1ccc(C(=O)OC(C)C(=O)NC(C)CCc2ccccc2)cc1[N+](=O)[O-] (stereo unspecified) | n | n | n | 68 | n | n | 109 | n | n
CCOc1ccc(C(C)NC(=O)Cc2ccccc2F)cc1OCC (stereo unspecified) | n | 68 | n | 50 | n | n | 93 | n | n | GRK2 inh confirm=n;FAM quench CP1=n

Screening data deposited in PubChem by several laboratories.
